Calls of active or inactive are those of the source.
Columns and labels:
Mus musculus [1] = assay: Antiinflammatory activity in Swiss mouse assessed as inhibition of carrageenan-induced paw edema 30 ng/paw administered as intraplantar injection pretreated for 1 hr followed by carrageenan challenge measured after 1 to 4 hrs; format: functional, organism-based
Summary of the method: (§1)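 Male Swiss mice, 25−35 g, given an intraplantar pretreatment in 0.1% Tween 20 vehicle. The right hind paw then received carrageenan, 300 μg in 50 μL sterile 0.9% saline, given subcutaneously; the contralateral paw received saline only. Paw thickness was read by digital micrometer 1 h before and 1, 2 and 4 h after carrageenan. The result is the thickness difference in μm; mean ± SEM, 5−8 animals.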

Mus musculus [2] = assay: Antinociceptive activity in PGE2-induced Swiss mouse model of mechanical hyperalgesia at 320 ng/paw administered as intraplantar injection pretreated for 15 mins followed by PGE2 challenge after 3 hrs by Von Frey filament assay; format: functional, organism-based
Summary of the method: (§2)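 Male Swiss mice received intraplantar pretreatment, vehicle 20 μL of 0.1% Tween 20. After 15 min the right paw was injected with PGE2 (100 ng/paw), dopamine (3 μg/paw) or dbcAMP (5 μg/paw). The 50% mechanical withdrawal threshold was measured by von Frey filaments, up-and-down method, before injection and 3 h after the stimulus; mean ± SEM, 5−8 animals.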

Mus musculus [3] = assay: Antinociceptive activity in dopamine-induced Swiss mouse model of mechanical hyperalgesia at 320 ng/paw administered as intraplantar injection pretreated for 15 mins followed by dopamine challenge after 3 hrs by Von Frey filament assay; format: functional, organism-based; summary of the method: as §2
Mus musculus [4] = assay: Antinociceptive activity in dibutyryl cyclic AMP-induced Swiss mouse model of mechanical hyperalgesia at 320 ng/paw administered as intraplantar injection pretreated for 15 mins followed by dibutyryl cyclic AMP challenge after 3 hrs by Von Frey filament assay; format: functional, organism-based; summary of the method: as §2
Mus musculus [5] = assay: Toxicity in Swiss mouse assessed as motor impairment at 5 mg/kg, sc incubated for 15 mins measured for 180 secs by rotarod test; format: organism-based; conditions: in vivo, 0.05 h
Summary of the method: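 Male Swiss mice (25−35 g) were preselected for staying at least 60 s on a Rotarod at 22 rpm (one of three trials). Diazepam was given at 5.0 mg/kg s.c. as the positive control. Local intraplantar treatments (15 pg/paw, or 20 μL vehicle of 0.1% Tween 20) were tested 3 h later. The Rotarod task lasted 180 s, n = 6.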

Mus musculus [6] = assay: Antiinflammatory activity in Swiss mouse assessed as inhibition of carrageenan-induced paw edema administered as intraplantar injection pretreated for 1 hr followed by carrageenan challenge measured after 1 to 4 hrs; format: functional, organism-based; summary of the method: as §1
Mus musculus [7] = assay: Antinociceptive activity in carrageenan-induced Swiss mouse model of mechanical hyperalgesia administered as intraplantar injection pretreated for 15 mins followed by carrageenan challenge after 3 hrs by Von Frey filament assay; format: functional, organism-based
Summary of the method: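 Male Swiss mice were acclimatized 1 h on a wire mesh platform and given a basal von Frey up-and-down test (six measurements, 50% withdrawal threshold). Intraplantar treatment followed, 5−50 pg into the right paw, vehicle 0.1% Tween 20 in saline, 20 μL. After 15 min, carrageenan 300 μg/paw in 20 μL went into the right hindpaw. The threshold was remeasured at 3 h; mean ± SEM, 5−8 animals.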

Mus musculus [8] = assay: Antinociceptive activity in PGE2-induced Swiss mouse model of mechanical hyperalgesia at 15 pg/paw administered as intraplantar injection pretreated for 15 mins followed by PGE2 challenge after 3 hrs by Von Frey filament assay; format: functional, organism-based; summary of the method: as §2
Mus musculus [9] = assay: Antinociceptive activity in dopamine-induced Swiss mouse model of mechanical hyperalgesia at 15 pg/paw administered as intraplantar injection pretreated for 15 mins followed by dopamine challenge after 3 hrs by Von Frey filament assay; format: functional, organism-based; summary of the method: as §2
Mus musculus [10] = assay: Antinociceptive activity in dibutyryl cyclic AMP-induced Swiss mouse model of mechanical hyperalgesia at 15 pg/paw administered as intraplantar injection pretreated for 15 mins followed by dibutyryl cyclic AMP challenge after 3 hrs by Von Frey filament assay; format: functional, organism-based; summary of the method: as §2
Mus musculus [11] = assay: Toxicity in Swiss mouse assessed as motor impairment at 15 pg/paw administered as intraplantar injection incubated for 3 hrs measured for 180 secs by rotarod test; format: organism-based; conditions: in vivo, other
Summary of the method: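 Male Swiss mice were preselected for staying at least 60 s on a Rotarod at 22 rpm (one of three trials). They received intraplantar treatment (vehicle 20 μL of 0.1% Tween 20) and were tested on the Rotarod 3 h later for 180 s; mean ± SEM, n = 6.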

Mus musculus [12] = organism: Mus musculus; assay: Antinociceptive activity in Swiss mouse assessed as increase in thermal-stimulus induced paw withdrawal or licking latency at 15 pg/paw after 3 hrs by hot plate method; format: functional, organism-based
Summary of the method: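 Male Swiss mice were preselected for a basal latency of 7−15 s on a 55 °C metal platform. They then received intraplantar treatment (vehicle 20 μL of 0.1% Tween 20) and were re-exposed at 3 h. The end point was paw withdrawal or licking, cutoff 30 s. Data are %MPE = (post − basal)/(cutoff − basal) × 100; mean ± SEM, n = 6.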

C[C@@H]1C[C@H]2[C@@H]3CCC4=CC(=O)C=C[C@]4(C)[C@@]3(F)[C@@H](O)C[C@]2(C)[C@@]1(O)C(=O)CO
inhibition (Mus musculus [1]): Active

Cc1c(N(C)CS(=O)(=O)O)c(=O)n(-c2ccccc2)n1C
Activity (Mus musculus [2]): Active
Activity (Mus musculus [3]): Active
Activity (Mus musculus [4]): Active

CN1C(=O)CN=C(c2ccccc2)c2cc(Cl)ccc21 [DIAZEPAM]
Activity (Mus musculus [5]): Toxic

C=C1OC2=C(C(=O)C(=O)c3c(O)cccc32)C1(C)C
inhibition (Mus musculus [6]): Dose-dependent effect
Activity (Mus musculus [7]): Dose-dependent effect
Activity (Mus musculus [8]): Active
Activity (Mus musculus [9]): Active
Activity (Mus musculus [10]): inactive
Activity (Mus musculus [11]): Non-Toxic
Activity (Mus musculus [12]): inactive

— ChEMBL document CHEMBL4190213, “Naphthoquinones of Sinningia reitzii and Anti-inflammatory/Antinociceptive Activities of 8-Hydroxydehydrodunnione” (J Nat Prod, 2017)
